ChEMBL document CHEMBL4028826, “Virtual screen to NMR (VS2NMR): Discovery of fragment hits for the CBP bromodomain” (Bioorg Med Chem Lett, 2017)

What was measured:
CREB-binding protein [1] = target: T1, CREB-binding protein (Homo sapiens, UniProt Q92793); assay: Binding affinity to CBP (unknown origin) assessed as change in melting temperature at 1 mM by differential scanning fluorimetric method
Method in brief: (§1)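 Differential scanning fluorimetry with bromodomain at 2 μM and ligand at 1 mM. The reported shift in melting temperature is the median of at least nine measurements for each ligand/bromodomain pair.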
Target sequence in this assay (Q92793 2-2442 limits assumed): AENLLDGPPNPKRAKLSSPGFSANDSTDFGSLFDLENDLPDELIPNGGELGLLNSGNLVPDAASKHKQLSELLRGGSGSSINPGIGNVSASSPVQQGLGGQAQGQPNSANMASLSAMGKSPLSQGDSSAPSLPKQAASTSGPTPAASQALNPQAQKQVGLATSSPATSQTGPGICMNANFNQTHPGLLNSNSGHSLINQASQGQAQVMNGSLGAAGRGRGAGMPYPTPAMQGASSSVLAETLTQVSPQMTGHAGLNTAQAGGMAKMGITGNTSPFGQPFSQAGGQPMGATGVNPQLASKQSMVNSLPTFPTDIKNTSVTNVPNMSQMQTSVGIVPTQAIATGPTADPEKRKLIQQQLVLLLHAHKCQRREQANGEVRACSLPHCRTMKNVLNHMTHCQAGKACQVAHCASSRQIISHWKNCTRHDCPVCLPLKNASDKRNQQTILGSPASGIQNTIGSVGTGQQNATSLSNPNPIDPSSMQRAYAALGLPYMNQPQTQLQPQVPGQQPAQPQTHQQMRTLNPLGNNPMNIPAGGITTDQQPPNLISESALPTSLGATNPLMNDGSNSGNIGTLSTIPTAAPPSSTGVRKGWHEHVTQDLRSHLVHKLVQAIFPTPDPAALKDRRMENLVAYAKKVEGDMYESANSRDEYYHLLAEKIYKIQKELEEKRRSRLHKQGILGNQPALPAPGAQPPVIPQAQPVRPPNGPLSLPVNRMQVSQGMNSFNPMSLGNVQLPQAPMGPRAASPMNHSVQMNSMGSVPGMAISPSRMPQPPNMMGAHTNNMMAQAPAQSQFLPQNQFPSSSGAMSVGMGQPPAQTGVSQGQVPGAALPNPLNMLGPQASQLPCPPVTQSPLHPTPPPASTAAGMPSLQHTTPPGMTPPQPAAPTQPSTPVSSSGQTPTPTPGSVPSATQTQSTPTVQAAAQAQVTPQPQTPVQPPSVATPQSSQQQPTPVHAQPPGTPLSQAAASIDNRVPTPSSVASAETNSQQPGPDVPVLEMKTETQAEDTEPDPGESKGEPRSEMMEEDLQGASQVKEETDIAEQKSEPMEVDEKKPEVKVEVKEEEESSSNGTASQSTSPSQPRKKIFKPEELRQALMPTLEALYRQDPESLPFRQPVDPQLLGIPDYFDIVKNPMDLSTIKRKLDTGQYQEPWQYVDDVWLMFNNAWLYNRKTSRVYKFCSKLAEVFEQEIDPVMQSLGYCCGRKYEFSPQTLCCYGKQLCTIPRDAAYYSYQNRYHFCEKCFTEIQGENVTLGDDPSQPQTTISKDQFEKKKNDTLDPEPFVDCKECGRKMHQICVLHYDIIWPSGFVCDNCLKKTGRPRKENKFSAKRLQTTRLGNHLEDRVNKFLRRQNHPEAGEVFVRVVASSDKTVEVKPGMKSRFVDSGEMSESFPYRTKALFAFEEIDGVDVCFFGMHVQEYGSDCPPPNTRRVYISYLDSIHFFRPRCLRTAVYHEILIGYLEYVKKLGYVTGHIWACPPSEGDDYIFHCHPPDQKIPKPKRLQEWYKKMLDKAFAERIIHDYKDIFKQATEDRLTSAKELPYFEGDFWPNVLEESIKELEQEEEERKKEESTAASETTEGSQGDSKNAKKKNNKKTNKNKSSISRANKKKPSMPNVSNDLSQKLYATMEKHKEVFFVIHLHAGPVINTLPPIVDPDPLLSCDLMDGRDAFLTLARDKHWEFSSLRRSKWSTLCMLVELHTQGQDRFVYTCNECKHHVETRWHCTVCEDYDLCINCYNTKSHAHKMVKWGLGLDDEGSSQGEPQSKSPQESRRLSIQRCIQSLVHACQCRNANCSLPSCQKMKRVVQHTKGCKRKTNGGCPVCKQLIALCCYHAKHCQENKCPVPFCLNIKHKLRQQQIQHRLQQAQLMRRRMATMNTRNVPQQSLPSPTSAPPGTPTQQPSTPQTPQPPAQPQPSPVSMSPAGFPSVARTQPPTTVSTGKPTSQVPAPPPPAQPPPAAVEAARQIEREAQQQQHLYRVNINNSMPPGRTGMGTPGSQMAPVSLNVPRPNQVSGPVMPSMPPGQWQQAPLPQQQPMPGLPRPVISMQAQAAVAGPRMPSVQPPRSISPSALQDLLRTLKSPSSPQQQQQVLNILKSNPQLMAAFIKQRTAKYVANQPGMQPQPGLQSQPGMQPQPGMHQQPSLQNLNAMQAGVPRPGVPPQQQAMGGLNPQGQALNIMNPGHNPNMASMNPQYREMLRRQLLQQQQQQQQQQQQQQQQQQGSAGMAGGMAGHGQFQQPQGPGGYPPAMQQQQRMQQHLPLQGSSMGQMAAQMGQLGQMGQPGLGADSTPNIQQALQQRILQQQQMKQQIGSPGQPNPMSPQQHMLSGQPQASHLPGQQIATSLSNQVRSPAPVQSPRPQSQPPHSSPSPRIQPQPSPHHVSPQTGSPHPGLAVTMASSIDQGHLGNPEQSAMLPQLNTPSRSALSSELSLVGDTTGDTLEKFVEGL

[2] = target: Histone acetyltransferase p300 (Homo sapiens) (UniProt Q09472); assay: Binding affinity to EP300 (unknown origin) assessed as change in melting temperature at 1 mM by differential scanning fluorimetric method; method in brief: as §1
CREB-binding protein [3] = target: T1, CREB-binding protein; assay: Residual binding of human CBP expressed in Escherichia coli to histone H4 tetraacetylated peptide at 0.5 mM by Alphascreen assay relative to control
Target sequence in this assay (Q92793 2-2442 limits assumed): as above

CREB-binding protein [4] = target: T1, CREB-binding protein; assay: Inhibition of histone H4 tetraacetylated peptide binding to human CBP by Alphascreen assay
Method in brief: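 AlphaScreen competition with a tetra-acetylated 21-mer histone H4 peptide as the competitor for the CBP bromodomain. IC50 was obtained by curve fitting of 10-point dose responses.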

CREB-binding protein [5] = target: T1, CREB-binding protein; assay: Binding affinity to partial length human DNA-tagged CBP (R1081 to G1197 residues) expressed in bacterial expression system by qPCR analysis
Method in brief: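 Competition-binding assay using DNA-tagged CBP bromodomain against an undisclosed proprietary ligand, with quantitative PCR read-out. KD was obtained by curve fitting of 12-point dose responses run in duplicate.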

Chain of Histone acetyltransferase p300 (Homo sapiens) (Q09472 whole entry): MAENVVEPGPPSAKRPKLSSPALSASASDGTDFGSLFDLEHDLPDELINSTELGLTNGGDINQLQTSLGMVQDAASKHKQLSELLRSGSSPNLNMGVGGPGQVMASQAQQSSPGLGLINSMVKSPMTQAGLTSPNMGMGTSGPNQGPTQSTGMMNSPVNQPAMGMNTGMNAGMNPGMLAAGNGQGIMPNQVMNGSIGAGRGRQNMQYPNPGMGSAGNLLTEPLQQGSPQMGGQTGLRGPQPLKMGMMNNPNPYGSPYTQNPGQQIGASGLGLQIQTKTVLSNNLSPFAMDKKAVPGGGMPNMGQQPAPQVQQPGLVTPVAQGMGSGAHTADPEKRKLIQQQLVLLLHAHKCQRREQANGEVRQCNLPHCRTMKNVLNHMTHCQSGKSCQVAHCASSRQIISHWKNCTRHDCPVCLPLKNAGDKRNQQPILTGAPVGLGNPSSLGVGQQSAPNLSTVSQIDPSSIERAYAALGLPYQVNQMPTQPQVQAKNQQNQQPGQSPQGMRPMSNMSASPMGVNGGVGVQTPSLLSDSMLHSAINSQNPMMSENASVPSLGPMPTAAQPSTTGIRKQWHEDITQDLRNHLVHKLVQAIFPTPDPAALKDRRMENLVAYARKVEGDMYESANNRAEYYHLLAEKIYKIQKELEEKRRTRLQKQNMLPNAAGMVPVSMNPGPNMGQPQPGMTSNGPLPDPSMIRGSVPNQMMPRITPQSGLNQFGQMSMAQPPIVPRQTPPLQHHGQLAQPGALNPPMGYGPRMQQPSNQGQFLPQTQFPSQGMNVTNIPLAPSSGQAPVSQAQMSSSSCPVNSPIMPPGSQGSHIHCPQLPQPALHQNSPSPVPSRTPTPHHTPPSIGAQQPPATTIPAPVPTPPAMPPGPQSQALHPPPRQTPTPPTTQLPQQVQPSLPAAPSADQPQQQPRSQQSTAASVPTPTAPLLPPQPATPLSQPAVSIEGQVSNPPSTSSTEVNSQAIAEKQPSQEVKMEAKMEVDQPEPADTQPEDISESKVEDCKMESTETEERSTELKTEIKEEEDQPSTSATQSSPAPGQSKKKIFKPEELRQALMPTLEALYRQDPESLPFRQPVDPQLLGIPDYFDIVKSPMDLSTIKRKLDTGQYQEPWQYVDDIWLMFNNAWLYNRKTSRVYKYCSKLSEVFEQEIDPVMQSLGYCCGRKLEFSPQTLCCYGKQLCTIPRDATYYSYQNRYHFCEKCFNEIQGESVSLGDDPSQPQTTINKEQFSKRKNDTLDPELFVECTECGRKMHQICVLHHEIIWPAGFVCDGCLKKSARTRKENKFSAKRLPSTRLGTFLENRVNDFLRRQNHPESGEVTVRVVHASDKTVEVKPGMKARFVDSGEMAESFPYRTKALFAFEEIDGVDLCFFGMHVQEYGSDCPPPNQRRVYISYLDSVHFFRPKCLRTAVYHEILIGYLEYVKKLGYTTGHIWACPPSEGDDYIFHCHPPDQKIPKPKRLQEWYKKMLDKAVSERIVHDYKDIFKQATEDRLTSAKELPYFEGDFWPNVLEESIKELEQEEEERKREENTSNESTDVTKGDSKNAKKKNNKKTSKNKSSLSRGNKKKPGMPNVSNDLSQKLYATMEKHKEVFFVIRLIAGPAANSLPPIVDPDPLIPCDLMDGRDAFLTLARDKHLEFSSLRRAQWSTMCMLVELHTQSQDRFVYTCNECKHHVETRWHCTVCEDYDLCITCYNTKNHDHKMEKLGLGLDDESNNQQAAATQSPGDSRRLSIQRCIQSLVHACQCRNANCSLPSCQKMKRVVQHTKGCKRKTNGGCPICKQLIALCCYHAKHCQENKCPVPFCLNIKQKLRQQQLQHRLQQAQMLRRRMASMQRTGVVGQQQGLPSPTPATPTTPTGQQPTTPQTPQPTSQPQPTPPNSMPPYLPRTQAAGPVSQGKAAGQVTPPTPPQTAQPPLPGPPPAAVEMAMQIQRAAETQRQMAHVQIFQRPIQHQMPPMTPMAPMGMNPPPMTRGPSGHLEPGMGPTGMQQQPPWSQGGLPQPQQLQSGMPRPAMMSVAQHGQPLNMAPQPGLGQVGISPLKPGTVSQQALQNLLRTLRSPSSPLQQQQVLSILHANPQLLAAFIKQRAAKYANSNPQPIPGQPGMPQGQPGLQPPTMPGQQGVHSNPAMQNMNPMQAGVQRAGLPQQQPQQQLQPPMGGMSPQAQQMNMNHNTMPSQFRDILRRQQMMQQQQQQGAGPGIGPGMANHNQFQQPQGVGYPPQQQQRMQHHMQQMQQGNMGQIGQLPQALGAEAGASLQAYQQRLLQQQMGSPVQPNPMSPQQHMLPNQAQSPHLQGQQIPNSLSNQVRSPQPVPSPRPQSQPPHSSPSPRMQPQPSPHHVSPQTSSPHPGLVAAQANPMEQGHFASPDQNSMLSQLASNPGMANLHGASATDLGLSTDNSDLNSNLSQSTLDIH

residual activity (CREB-binding protein [3])	SMILES	also measured
48%	COc1ccc(-c2c[nH]nc2N)cc1OC	ΔTm (CREB-binding protein [1]): -0.1 °C; ΔTm [2]: -1.3 °C
98%	O=c1[nH]c(=O)n([C@H]2C[C@H](O)[C@H](CO)O2)cc1F	–
37%	COc1cc(C(C)=O)ccc1N	ΔTm (CREB-binding protein [1]): 2.4 °C; ΔTm [2]: 2.6 °C
79%	CCn1cnc2ccc(C(=O)OC)cc21	–
31%	CC(=O)c1cn(C)c2ccccc12	ΔTm (CREB-binding protein [1]): 2.9 °C; ΔTm [2]: 2.6 °C
92%	Cc1nnsc1Sc1ccccn1	–
92%	COC(=O)c1ccc(C(C)=O)cc1	–
94%	O=C(O)[C@@H]1CS[C@H](c2ccc(F)cc2)N1	–
74%	CC(=O)Nc1ccc(SCC#N)cc1	–
93%	CC(=O)c1ccc(O)c2[nH]c(=O)ccc12	–
96%	CNC(=O)c1ccc(C(F)(F)F)nc1	–
102%	Cc1nnc2ccc(N3CCOCC3)nn12	–
85%	CCc1nnc2cccc(Cl)n12	–
100%	CS(=O)(=O)NCc1ccc2c(c1)OCO2	–
100%	Cn1ncc2c1CCCC2=O	–
34%	COC(=O)c1ccc2[nH]c(=O)oc2c1	ΔTm (CREB-binding protein [1]): 2.3 °C; ΔTm [2]: 1.4 °C; IC50 (CREB-binding protein [4]): 455 µM; Kd (CREB-binding protein [5]): 85 µM
92%	Cc1nc2ccc(NS(C)(=O)=O)cc2o1	–
56%	CC(=O)c1ccc(CC#N)s1	–
56%	COC(=O)N1CCC(C(=O)O)CC1	–
0.1%	CNC(=O)c1cc(Br)c[nH]1	ΔTm (CREB-binding protein [1]): 7.3 °C; ΔTm [2]: 7 °C; IC50 (CREB-binding protein [4]): 40 µM; Kd (CREB-binding protein [5]): 4 µM
